In ChEMBL document CHEMBL3351794, “Synthesis and biological evaluation of pentacyclic strychnos alkaloids as selective modulators of the ABCC10 (MRP7) efflux pump” (J Med Chem, 2014):
The source made the active and inactive calls. No cut-off for these calls is given here.

Columns and labels:
[1] = target: P-gp (ABCB1) ATPase activity (Homo sapiens, UniProt P08183); assay: Inhibition of P-gp (unknown origin) assessed as reduction in ATPase activity at 2.08 to 6.25 uM incubated over 20 mins by inorganic phosphate release assay
Sequence of P-gp (ABCB1) ATPase activity (P08183 whole entry): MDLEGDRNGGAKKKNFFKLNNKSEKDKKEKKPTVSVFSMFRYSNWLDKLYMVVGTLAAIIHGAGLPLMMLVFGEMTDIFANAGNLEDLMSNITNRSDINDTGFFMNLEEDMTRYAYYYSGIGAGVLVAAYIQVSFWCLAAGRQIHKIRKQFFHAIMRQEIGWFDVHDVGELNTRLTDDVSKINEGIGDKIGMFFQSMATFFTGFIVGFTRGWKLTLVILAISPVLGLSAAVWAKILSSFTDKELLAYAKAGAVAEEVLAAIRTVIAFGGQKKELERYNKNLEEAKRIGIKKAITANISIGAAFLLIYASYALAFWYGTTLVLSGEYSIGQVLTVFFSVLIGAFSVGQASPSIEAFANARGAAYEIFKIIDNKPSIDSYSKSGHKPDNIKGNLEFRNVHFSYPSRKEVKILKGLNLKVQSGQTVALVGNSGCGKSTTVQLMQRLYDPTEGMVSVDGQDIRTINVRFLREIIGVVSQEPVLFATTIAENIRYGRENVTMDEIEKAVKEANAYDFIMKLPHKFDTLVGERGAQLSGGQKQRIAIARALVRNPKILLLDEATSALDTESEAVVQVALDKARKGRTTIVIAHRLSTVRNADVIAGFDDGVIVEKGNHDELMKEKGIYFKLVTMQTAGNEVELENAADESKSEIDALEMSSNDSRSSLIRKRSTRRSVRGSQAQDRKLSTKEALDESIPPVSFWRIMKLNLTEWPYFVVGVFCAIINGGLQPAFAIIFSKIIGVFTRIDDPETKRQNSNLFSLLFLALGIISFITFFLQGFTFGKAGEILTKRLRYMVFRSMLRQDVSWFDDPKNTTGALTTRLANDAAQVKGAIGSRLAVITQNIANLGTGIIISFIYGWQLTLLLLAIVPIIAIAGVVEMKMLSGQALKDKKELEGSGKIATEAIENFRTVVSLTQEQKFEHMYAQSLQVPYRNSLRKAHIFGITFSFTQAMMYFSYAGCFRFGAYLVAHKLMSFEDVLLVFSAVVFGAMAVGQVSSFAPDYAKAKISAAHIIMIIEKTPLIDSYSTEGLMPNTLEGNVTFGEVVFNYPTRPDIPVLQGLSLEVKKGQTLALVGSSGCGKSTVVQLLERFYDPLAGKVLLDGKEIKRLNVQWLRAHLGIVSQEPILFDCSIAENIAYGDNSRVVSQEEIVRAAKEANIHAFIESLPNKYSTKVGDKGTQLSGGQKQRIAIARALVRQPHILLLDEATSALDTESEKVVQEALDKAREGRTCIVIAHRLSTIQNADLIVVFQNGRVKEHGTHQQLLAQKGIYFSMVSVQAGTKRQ
Method in brief: (§1)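 P-gp ATPase assay run in the same way as the ABCC10 assay. Membrane protein (5−10 μg) was preincubated 5 min at 37 °C with test agent, buffer (Tris-HCl pH 7.5, KCl, azide, EGTA, ouabain, DTT) and MgCl2. The reaction was started with 5 mM ATP, run 20 min at 37 °C and quenched with SDS. Pi was measured colorimetrically.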

[2] = target: T1, ATP-binding cassette sub-family C member 10 (Homo sapiens) (UniProt Q5T3U5); assay: Inhibition of ABCC10 (unknown origin) assessed as reduction in BeFx-sensitive ATPase activity at 2.08 to 50 uM incubated over 20 mins by inorganic phosphate release assay
T1 sequence (whole entry): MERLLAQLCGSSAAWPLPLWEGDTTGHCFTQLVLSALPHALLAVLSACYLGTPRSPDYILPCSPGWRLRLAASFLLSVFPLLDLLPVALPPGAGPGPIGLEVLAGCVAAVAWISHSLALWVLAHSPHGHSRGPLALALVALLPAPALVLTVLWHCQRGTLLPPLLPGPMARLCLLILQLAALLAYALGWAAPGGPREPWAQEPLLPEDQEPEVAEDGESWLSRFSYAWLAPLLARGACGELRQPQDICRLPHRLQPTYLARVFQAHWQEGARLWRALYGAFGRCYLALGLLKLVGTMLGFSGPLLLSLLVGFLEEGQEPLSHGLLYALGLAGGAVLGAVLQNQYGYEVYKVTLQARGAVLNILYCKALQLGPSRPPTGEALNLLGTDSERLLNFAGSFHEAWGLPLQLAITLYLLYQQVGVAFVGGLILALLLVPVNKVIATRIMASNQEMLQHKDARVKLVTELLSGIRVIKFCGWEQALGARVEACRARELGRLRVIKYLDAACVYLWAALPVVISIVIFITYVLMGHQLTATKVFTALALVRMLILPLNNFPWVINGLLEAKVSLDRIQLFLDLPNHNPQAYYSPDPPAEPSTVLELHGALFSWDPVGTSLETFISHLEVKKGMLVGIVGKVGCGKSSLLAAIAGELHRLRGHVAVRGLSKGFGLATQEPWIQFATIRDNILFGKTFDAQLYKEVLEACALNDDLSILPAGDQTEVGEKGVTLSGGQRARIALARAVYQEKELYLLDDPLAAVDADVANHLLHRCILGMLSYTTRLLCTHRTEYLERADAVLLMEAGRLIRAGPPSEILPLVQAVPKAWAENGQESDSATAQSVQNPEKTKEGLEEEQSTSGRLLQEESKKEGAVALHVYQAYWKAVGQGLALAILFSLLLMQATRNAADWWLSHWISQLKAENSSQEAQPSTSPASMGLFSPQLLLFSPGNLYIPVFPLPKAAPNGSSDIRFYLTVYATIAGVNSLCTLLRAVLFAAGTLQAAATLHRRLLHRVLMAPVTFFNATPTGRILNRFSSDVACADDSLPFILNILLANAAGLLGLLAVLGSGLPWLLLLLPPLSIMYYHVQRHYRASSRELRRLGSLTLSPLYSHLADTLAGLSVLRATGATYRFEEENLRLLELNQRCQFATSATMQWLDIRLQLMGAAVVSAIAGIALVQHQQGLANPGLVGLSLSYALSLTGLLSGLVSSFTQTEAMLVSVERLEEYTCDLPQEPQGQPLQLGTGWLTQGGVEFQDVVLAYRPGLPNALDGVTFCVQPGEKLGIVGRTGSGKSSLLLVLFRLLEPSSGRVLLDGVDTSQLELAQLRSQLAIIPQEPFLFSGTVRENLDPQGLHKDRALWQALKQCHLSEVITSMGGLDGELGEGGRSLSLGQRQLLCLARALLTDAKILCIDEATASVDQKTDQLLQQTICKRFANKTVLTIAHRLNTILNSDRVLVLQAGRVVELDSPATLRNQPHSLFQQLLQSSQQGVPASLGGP
Method in brief: (§2)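 Membranes holding ABCC10 (5−10 μg protein) were preincubated for 5 min at 37 °C with test agent in 2× assay buffer (Tris-HCl pH 7.5, KCl, sodium azide, EGTA, ouabain, DTT) plus MgCl2. The reaction was started with 5 mM ATP and run 20 min at 37 °C, then stopped with 5% SDS. Released Pi was read colorimetrically (Lanzetta), and ABCC10 activity was taken as the BeFx-sensitive fraction.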

[3] = target: T1, ATP-binding cassette sub-family C member 10 (Homo sapiens); assay: Inhibition of ABCC10 (unknown origin) expressed in HEK293 cells assessed as reversal of paclitaxel resistance at 12.5 uM after 72 hrs by MTS/PMS assay; format: cell-based
Method in brief: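 Cells used were HEK293-pcDNA3 vector control and the ABCC10 (MRP7) transfectants C17 and C18, seeded in triplicate at 5000 cells/well in DMEM with 10% FBS. Next day, paclitaxel was added at various concentrations, with or without modulator at 12.5 μM. Survival was read after 72 h of drug exposure by MTS/PMS colorimetric assay.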

[4] = target: ATP-dependent translocase ABCB1 (Homo sapiens, UniProt P08183); assay: Inhibition of P-gp (unknown origin) assessed as reduction in ATPase activity at 2.08 to 50 uM incubated over 20 mins by inorganic phosphate release assay; method in brief: as §1
Sequence of ATP-dependent translocase ABCB1 (P08183 whole entry): as the sequence (P08183 whole entry) above

[5] = target: T1, ATP-binding cassette sub-family C member 10 (Homo sapiens); assay: Inhibition of ABCC10 (unknown origin) assessed as reduction in BeFx-sensitive ATPase activity at 50 uM incubated over 20 mins by inorganic phosphate release assay; method in brief: as §2
[6] = target: T1, ATP-binding cassette sub-family C member 10 (Homo sapiens); assay: Inhibition of ABCC10 (unknown origin) assessed as reduction in BeFx-sensitive ATPase activity incubated over 20 mins by inorganic phosphate release assay; method in brief: as §2
[7] = target: T1, ATP-binding cassette sub-family C member 10 (Homo sapiens); assay: Inhibition of ABCC10 (unknown origin) assessed as reduction in BeFx-sensitive ATPase activity at 12.5 uM incubated over 20 mins by inorganic phosphate release assay; method in brief: as §2

Structure (SMILES)	inhibition [2]	inhibition [3]	inhibition (INH) [4]	further results
COC(=O)C1=C2Nc3ccccc3[C@@]23CCN2C[C@H]([C@@H](C)O)[C@@H]1C[C@H]23	inactive	–	–	inhibition at 20 min [1]: 35%
COC(=O)C1=C2Nc3ccccc3[C@@]23CCN2C[C@H](C(C)=O)[C@@H]1C[C@H]23 [ALSTOLUCINE F]	–	50%	Not Active	inhibition [5]: 40%
CCOC(=O)O[C@H](C)[C@H]1CN2CC[C@]34C(=C(C(=O)OC)[C@H]1C[C@H]23)Nc1ccccc14 [ALSTOLUCINE A]	inactive	–	Not Active	–
COc1ccc2cc1Oc1ccc(cc1)C[C@H]1c3c(cc4c(c3Oc3cc5c(cc3OC)CCN(C)[C@@H]5C2)OCO4)CCN1C	–	–	–	inhibition [6]: 20%
COC(=O)C1=C2Nc3ccccc3[C@@]23CCN2C[C@@H](C(C)=O)[C@@H]1C[C@H]23 [ALSTOLUCINE B]	–	50%	Not Active	inhibition [7]: 40%
